Source: ChEMBL document CHEMBL2057171, “Arylstibonic acids are potent and isoform-selective inhibitors of Cdc25a and Cdc25b phosphatases” (Bioorg Med Chem, 2012)
Calls of active or inactive are those of the source. The rule behind the calls is not given here.

What was measured:
[1] = target: Receptor-type tyrosine-protein phosphatase beta (Homo sapiens) (UniProt P23467); experiment: Inhibition of PTP-beta receptor using p-NPP as substrate at 5 uM by colorimetric analysis
Summary of the method: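 Purchased PTP-β assayed with 1 mM p-NPP (near KM) in 25 mM Hepes pH 7.4, 50 mM NaCl, 5 mM DTT; arylstibonate fixed at 5 µM. The reaction was started by adding p-NPP in water, and p-nitrophenol release was read at 405 nm. Reported as % inhibition from triplicates, with standard error.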

[2] = organism: Rattus norvegicus; experiment: Inhibition of rat GST-tagged synaptojanin SAC1 domain expressed in Escherichia coli XL-1 blue using I(1,4,5))P3 as substrate at 5 uM by malachite green assay
Summary of the method: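 GST-synaptojanin was expressed in E. coli XL-1 blue (1 mM IPTG, 18°C, 24 h) and purified on glutathione sepharose. Substrate: 50 µM PI(4)P in octylglucoside mixed micelles for synaptojanin; 50 µM I(1,4,5)P3 for SAC1. Assay ran at 37°C in 100 mM Tris pH 7.4, 4 mM MgCl2 with 5 µM compound. Malachite green stopped the reaction, colour developed 10 min, and absorbance was read at 625 nm. Heat-denatured enzyme served as blank. Triplicates.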

[3] = target: M-phase inducer phosphatase 2 (Homo sapiens) (UniProt P30305); experiment: Mixed-type inhibition of N-terminal His-tagged Cdc25b catalytic domain expressed in Escherichia coli BL21(DE3) using 3-O-Methylfluorescein phosphate as substrate by Michaelis-Menten plot analysis
Sequence of M-phase inducer phosphatase 2 (Homo sapiens) (P30305 whole entry, the tested form may be a part): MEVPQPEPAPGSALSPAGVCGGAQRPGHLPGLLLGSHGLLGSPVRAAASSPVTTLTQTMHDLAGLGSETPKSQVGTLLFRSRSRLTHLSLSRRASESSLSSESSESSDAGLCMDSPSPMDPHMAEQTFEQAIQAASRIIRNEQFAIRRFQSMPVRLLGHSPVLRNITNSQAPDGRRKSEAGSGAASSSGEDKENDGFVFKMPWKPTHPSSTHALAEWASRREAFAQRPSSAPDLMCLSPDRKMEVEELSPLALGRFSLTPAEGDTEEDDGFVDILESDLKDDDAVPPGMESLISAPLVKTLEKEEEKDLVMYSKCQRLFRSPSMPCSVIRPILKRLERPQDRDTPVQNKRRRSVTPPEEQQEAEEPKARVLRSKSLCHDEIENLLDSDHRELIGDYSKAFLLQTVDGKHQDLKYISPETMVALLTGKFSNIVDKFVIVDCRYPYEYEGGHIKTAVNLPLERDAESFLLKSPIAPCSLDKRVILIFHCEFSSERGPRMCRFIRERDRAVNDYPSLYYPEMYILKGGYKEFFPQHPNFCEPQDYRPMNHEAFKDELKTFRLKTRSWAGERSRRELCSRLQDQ
Summary of the method: (§1)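 Steady-state kinetics of the Cdc25a and Cdc25b catalytic domains with varying OMFP and several arylstibonate concentrations. Run at 20 °C in 100 mM Tris pH 7.4 with 2 mM DTT, after a 10 min RT enzyme–inhibitor preincubation. Fluorescence read at ex 485/em 525 nm. Michaelis–Menten plots give apparent Km and Vmax; secondary plots give Ki.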

[4] = target: M-phase inducer phosphatase 1 (Homo sapiens) (UniProt P30304); experiment: Mixed-type inhibition of N-terminal His-tagged Cdc25a catalytic domain expressed in Escherichia coli BL21(DE3) using 3-O-Methylfluorescein phosphate as substrate by Michaelis-Menten plot analysis; summary of the method: as §1
Sequence of M-phase inducer phosphatase 1 (Homo sapiens) (P30304 whole entry, the tested form may be a part): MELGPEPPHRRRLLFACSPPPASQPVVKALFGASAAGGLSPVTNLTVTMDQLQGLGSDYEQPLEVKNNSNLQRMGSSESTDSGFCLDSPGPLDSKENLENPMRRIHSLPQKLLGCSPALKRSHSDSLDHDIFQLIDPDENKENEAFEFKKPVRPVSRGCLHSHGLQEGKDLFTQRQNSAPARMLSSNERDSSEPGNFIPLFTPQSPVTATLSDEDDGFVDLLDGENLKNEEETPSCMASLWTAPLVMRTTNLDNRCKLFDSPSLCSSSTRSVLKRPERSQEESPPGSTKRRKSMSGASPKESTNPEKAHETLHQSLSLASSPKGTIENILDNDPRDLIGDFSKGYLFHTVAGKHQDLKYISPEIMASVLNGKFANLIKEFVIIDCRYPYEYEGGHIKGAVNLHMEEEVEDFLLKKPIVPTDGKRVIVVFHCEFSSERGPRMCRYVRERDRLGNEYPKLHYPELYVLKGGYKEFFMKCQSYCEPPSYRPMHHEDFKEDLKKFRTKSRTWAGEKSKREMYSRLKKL

[5] = target: M-phase inducer phosphatase 2 (Homo sapiens) (UniProt P30305); experiment: Reversible inhibition of N-terminal His-tagged Cdc25b catalytic domain expressed in Escherichia coli BL21(DE3) using 3-O-Methylfluorescein phosphate as substrate at 4 times IC50 by 10-fold dilution method
Summary of the method: (§2)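 Reversibility test by dilution. Cdc25a or Cdc25b is preincubated with arylstibonate, then diluted 10-fold in reaction buffer (100 mM Tris pH 7.4, 2 mM DTT). Activity is then measured in the OMFP fluorescence assay (ex 485/em 525 nm, 20 °C) and expressed as % of the uninhibited reaction.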

[6] = target: M-phase inducer phosphatase 1 (Homo sapiens) (UniProt P30304); experiment: Reversible inhibition of N-terminal His-tagged Cdc25a catalytic domain expressed in Escherichia coli BL21(DE3) using 3-O-Methylfluorescein phosphate as substrate at 4 times IC50 by 10-fold dilution method; summary of the method: as §2

Sequence of Receptor-type tyrosine-protein phosphatase beta (Homo sapiens) (P23467 whole entry, looked up): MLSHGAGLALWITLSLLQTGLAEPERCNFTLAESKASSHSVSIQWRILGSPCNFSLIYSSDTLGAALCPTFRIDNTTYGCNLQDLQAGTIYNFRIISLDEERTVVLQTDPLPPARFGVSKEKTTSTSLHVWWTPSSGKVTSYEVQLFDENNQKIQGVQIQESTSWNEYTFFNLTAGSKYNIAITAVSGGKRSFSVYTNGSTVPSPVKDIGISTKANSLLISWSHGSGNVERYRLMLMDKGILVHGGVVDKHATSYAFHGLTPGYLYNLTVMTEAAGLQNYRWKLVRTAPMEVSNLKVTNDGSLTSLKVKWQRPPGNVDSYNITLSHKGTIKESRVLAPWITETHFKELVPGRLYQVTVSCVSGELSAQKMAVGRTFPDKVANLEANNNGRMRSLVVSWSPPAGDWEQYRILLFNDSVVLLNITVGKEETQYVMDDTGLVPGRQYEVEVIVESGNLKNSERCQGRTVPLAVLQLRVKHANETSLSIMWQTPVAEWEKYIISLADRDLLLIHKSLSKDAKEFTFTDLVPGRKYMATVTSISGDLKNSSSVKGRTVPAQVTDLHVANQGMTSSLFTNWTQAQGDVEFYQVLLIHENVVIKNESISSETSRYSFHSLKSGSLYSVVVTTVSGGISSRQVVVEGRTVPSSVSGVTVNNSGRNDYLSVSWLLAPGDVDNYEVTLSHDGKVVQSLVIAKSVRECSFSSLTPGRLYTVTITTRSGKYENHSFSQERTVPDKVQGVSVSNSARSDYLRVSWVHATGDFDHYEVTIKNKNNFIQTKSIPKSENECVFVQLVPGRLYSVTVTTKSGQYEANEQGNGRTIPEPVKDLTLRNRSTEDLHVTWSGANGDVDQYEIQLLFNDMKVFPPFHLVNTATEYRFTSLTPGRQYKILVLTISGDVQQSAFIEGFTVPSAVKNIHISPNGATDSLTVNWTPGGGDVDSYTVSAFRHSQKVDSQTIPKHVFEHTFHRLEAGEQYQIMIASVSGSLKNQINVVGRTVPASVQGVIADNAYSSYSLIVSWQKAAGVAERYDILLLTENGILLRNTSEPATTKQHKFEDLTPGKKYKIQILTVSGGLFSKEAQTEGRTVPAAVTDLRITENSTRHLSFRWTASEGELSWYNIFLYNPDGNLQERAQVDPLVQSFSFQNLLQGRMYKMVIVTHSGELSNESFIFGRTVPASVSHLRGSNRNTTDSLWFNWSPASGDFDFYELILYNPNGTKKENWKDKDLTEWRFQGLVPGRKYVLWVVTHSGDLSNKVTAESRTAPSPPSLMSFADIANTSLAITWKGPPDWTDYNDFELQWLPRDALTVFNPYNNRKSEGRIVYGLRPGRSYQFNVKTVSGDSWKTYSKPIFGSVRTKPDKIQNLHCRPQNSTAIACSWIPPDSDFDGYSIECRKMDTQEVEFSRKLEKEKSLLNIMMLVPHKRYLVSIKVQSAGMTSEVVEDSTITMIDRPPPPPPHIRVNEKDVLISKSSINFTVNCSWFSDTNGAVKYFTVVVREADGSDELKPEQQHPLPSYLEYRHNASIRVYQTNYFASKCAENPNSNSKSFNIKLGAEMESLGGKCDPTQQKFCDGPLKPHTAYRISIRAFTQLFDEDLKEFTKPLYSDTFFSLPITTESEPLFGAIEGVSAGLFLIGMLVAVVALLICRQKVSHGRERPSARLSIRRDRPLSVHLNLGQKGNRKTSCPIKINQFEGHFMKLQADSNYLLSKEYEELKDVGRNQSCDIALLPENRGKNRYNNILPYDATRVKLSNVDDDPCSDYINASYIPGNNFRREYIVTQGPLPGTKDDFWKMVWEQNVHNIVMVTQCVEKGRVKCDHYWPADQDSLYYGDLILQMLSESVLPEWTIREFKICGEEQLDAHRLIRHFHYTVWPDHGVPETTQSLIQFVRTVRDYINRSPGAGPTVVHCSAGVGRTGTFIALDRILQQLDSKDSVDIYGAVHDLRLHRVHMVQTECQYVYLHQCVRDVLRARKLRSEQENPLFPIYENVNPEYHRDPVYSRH

inhibition [1] | inhibition [2] [%] | Substance | inhibition [3] | inhibition [4] | inhibition [5] | inhibition [6]
> 90% | > 40 | 4-iodophenylstibonic acid |  |  |  | 
51% | < 40 | 4-stibonophthalic acid |  |  |  | 
> 90% | > 40 | 2-nitro-4-stibonobenzoic acid |  |  |  | 
> 90% | > 40 | 4-(2-ethoxy-2-oxoethyl)phenylstibonic acid |  |  |  | 
50% | < 40 | 3-nitrophenylstibonic acid |  |  |  | 
67% | < 40 | 2-(4-stibonobenzyl)malonic acid |  |  |  | 
> 90% | > 40 | 4-((4-hydroxyphenyl)diazenyl)phenylstibonic acid |  |  |  | 
72% | < 40 | 4-stibonobenzoic acid |  |  |  | 
> 90% | > 40 | 2-(3-stibonobenzyl)malonic acid |  |  |  | 
78% | < 40 | 3-stibonobenzoic acid |  |  |  | 
inactive | < 40 | PHENYLSTIBONIC ACID |  |  |  | 
inactive | < 40 | 3-(methoxycarbonyl)phenylstibonic acid |  |  |  | 
inactive | < 40 | 3-(3-ethoxy-2-(ethoxycarbonyl)-3-oxopropyl)phenylstibonic acid |  |  |  | 
inactive | < 40 | 4-hydroxyphenylstibonic acid |  |  |  | 
> 90% | > 40 | 2-(3-stibonophenoxy)acetic acid |  |  |  | 
> 90% | > 40 | 4-benzamidophenylstibonic acid |  |  |  | 
> 90% | > 40 | 2-nitrophenylstibonic acid |  |  |  | 

Substance | inhibition [1] | inhibition [2] [%] | inhibition [3] | inhibition [4] | inhibition [5] | inhibition [6]
(E)-3-(3-stibonophenyl)acrylic acid | > 90% | > 40 | Active | Active | Active | Active
3-(3-stibonophenyl)propanoic acid | > 90% | > 40 | Active | Active | Active | Active
